ChEMBL document CHEMBL4251757 (J Med Chem, 2018)
Blank lines part the entries; values can stand above or below the compound they belong to.

Legend:
Oxoeicosanoid receptor 1 [1] = target: T1, Oxoeicosanoid receptor 1 (Homo sapiens, UniProt Q8TDS5); assay: Antagonist activity at OXE receptor in human neutrophils assessed as inhibition of 5-oxo-ETE-induced calcium mobilization incubated for 2 mins followed by 5-oxo-ETE addition measured after 1 min by fluorescence assay; type: functional
Procedure, shortened: (§1)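 Human neutrophils were isolated from healthy donors by dextran sedimentation and Ficoll-Paque centrifugation, then loaded with indo-1. Fluorescence was read at 37 °C in a stirred cuvette. Antagonist was added at various concentrations; 2 min later 5-oxo-ETE (10 nM) was added. Digitonin (final 0.1%) followed 1 min later to give maximal fluorescence.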

[2] = Plasma concentration in cynomolgus monkey at 30 mg/kg administered via oral gavage after 3 days by RP-HPLC analysis; type: ADME, organism-based, Macaca fascicularis
Procedure, shortened: (§2)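 Female cynomolgus monkeys (2.5–3.5 kg). Compound dissolved in EtOH at 75 mg/mL, diluted in 10 volumes of 20 mM NaHCO3 pH 8.0 (9.1% EtOH) and given by oral gavage; 4.4 mL/kg for 30 mg/kg, 2.2 mL/kg for lower doses. Blood drawn into heparin pre-dose and at 0.5, 1, 2, 4, 8, 12, 24 h, sometimes 3 and 7 days. Plasma diluted with 2 volumes MeOH plus internal standard, then RP-HPLC.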

[3] = Plasma concentration in cynomolgus monkey at 30 mg/kg administered via oral gavage after 7 days by RP-HPLC analysis; type: ADME, organism-based, Macaca fascicularis; procedure, shortened: as §2
[4] = Drug level in cynomolgus monkey plasma treated with 30 mg/kg 5-(5-Chloro-1-methyl-2-(6-phenylhexyl)-1H-indol-3-yl)-3-methyl-5-oxopentanoic Acid administered via oral gavage assessed as compound formation after 12 hrs by RP-HPLC analysis; type: ADME, organism-based, Macaca fascicularis; conditions: in vivo
Procedure, shortened: (§3)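 Monkeys received 30 mg/kg by oral gavage in EtOH/20 mM NaHCO3 pH 8.0 vehicle. A plasma extract taken 12 h later was run by RP-HPLC on a C18 column (4 µm, 3.9 x 150 mm) with a 15-min gradient of 70–100% MeOH in H2O, both containing 0.02% HOAc. The tetramethylene analog served as internal standard.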

[5] = Tmax in cynomolgus monkey plasma at 30 mg/kg administered via oral gavage by RP-HPLC analysis; type: ADME, organism-based, Macaca fascicularis; procedure, shortened: as §2
[6] = Tmax in cynomolgus monkey plasma at 15 mg/kg administered via oral gavage by RP-HPLC analysis; type: ADME, organism-based, Macaca fascicularis
[7] = Tmax in cynomolgus monkey plasma at 1 mg/kg administered via oral gavage by RP-HPLC analysis; type: ADME, organism-based, Macaca fascicularis; procedure, shortened: as §2
[8] = Tmax in cynomolgus monkey plasma at 2 mg/kg administered via oral gavage by RP-HPLC analysis; type: ADME, organism-based, Macaca fascicularis; procedure, shortened: as §2
[9] = Tmax in cynomolgus monkey plasma at 5 mg/kg administered via oral gavage by RP-HPLC analysis; type: ADME, organism-based, Macaca fascicularis; procedure, shortened: as §2
[10] = Tmax in cynomolgus monkey plasma at 10 mg/kg administered via oral gavage by RP-HPLC analysis; type: ADME, organism-based, Macaca fascicularis; procedure, shortened: as §2
[11] = Cmax in cynomolgus monkey plasma at 30 mg/kg administered via oral gavage by RP-HPLC analysis; type: ADME, organism-based, Macaca fascicularis; set-up: dose 30 mg/kg, route oral; procedure, shortened: as §2
[12] = Cmax in cynomolgus monkey plasma at 15 mg/kg administered via oral gavage by RP-HPLC analysis; type: ADME, organism-based, Macaca fascicularis; set-up: dose 15 mg/kg, route oral
[13] = Cmax in cynomolgus monkey plasma at 1 mg/kg administered via oral gavage by RP-HPLC analysis; type: ADME, organism-based, Macaca fascicularis; set-up: dose 1 mg/kg, route oral; procedure, shortened: as §2
[14] = Cmax in cynomolgus monkey plasma at 2 mg/kg administered via oral gavage by RP-HPLC analysis; type: ADME, organism-based, Macaca fascicularis; set-up: dose 2 mg/kg, route oral; procedure, shortened: as §2
[15] = Cmax in cynomolgus monkey plasma at 5 mg/kg administered via oral gavage by RP-HPLC analysis; type: ADME, organism-based, Macaca fascicularis; set-up: dose 5 mg/kg, route oral; procedure, shortened: as §2
[16] = Cmax in cynomolgus monkey plasma at 10 mg/kg administered via oral gavage by RP-HPLC analysis; type: ADME, organism-based, Macaca fascicularis; set-up: dose 10 mg/kg, route oral; procedure, shortened: as §2
[17] = Half life in cynomolgus monkey plasma at 30 mg/kg administered via oral gavage by RP-HPLC analysis; type: ADME, organism-based, Macaca fascicularis; procedure, shortened: as §2
[18] = Half life in cynomolgus monkey plasma at 15 mg/kg administered via oral gavage by RP-HPLC analysis; type: ADME, organism-based, Macaca fascicularis
[19] = Half life in cynomolgus monkey plasma at 1 mg/kg administered via oral gavage by RP-HPLC analysis; type: ADME, organism-based, Macaca fascicularis; procedure, shortened: as §2
[20] = Half life in cynomolgus monkey plasma at 2 mg/kg administered via oral gavage by RP-HPLC analysis; type: ADME, organism-based, Macaca fascicularis; procedure, shortened: as §2
[21] = Half life in cynomolgus monkey plasma at 5 mg/kg administered via oral gavage by RP-HPLC analysis; type: ADME, organism-based, Macaca fascicularis; procedure, shortened: as §2
[22] = Half life in cynomolgus monkey plasma at 10 mg/kg administered via oral gavage by RP-HPLC analysis; type: ADME, organism-based, Macaca fascicularis; procedure, shortened: as §2
[23] = AUC (0 to 24 hrs) in cynomolgus monkey plasma at 30 mg/kg administered via oral gavage by RP-HPLC analysis; type: ADME, organism-based, Macaca fascicularis; set-up: dose 30 mg/kg, time < 24 hr, route oral; procedure, shortened: as §2
[24] = AUC (0 to 24 hrs) in cynomolgus monkey plasma at 15 mg/kg administered via oral gavage by RP-HPLC analysis; type: ADME, organism-based, Macaca fascicularis; set-up: time < 24 hr, dose 15 mg/kg, route oral
[25] = AUC (0 to 24 hrs) in cynomolgus monkey plasma at 1 mg/kg administered via oral gavage by RP-HPLC analysis; type: ADME, organism-based, Macaca fascicularis; set-up: time < 24 hr, dose 1 mg/kg, route oral; procedure, shortened: as §2
[26] = AUC (0 to 24 hrs) in cynomolgus monkey plasma at 2 mg/kg administered via oral gavage by RP-HPLC analysis; type: ADME, organism-based, Macaca fascicularis; set-up: dose 2 mg/kg, time < 24 hr, route oral; procedure, shortened: as §2
[27] = AUC (0 to 24 hrs) in cynomolgus monkey plasma at 5 mg/kg administered via oral gavage by RP-HPLC analysis; type: ADME, organism-based, Macaca fascicularis; set-up: dose 5 mg/kg, time < 24 hr, route oral; procedure, shortened: as §2
[28] = AUC (0 to 24 hrs) in cynomolgus monkey plasma at 10 mg/kg administered via oral gavage by RP-HPLC analysis; type: ADME, organism-based, Macaca fascicularis; set-up: time < 24 hr, dose 10 mg/kg, route oral; procedure, shortened: as §2
[29] = Plasma concentration in cynomolgus monkey at 30 mg/kg administered via oral gavage after 24 hrs by chiral-HPLC analysis; type: ADME, organism-based, Macaca fascicularis
Procedure, shortened: (§4)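 After oral gavage of racemate at 30 mg/kg, plasma C025 or its metabolite was isolated by RP-HPLC, then run by chiral HPLC on Cellulose-1 at 2 ml/min and 30 °C. Mobile phase was hexane/MeOH/HOAc 97.5:2.5:0.1 for parent and 97:3:0.1 for metabolite. Samples were taken at 4 h and 24 h; n=2 for enantiomer levels.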

[30] = Drug metabolism in cynomolgus monkey plasma at 30 mg/kg administered via oral gavage assessed as metabolite (R)-5-(5-Chloro-2-((S)-1-hydroxy-6-phenylhexyl)-1-methyl-1Hindol-3-yl)-3-methyl-5-oxopentanoic acid formation after 4 hrs by chiral-HPLC analysis; type: ADME, organism-based, Macaca fascicularis; conditions: in vivo; procedure, shortened: as §4
Oxoeicosanoid receptor 1 [31] = target: T1, Oxoeicosanoid receptor 1; assay: Antagonist activity at OXE receptor in human neutrophils assessed as inhibition of 5-oxo-ETE-induced calcium mobilization incubated for 2 mins followed by 5-oxo-ETE addition by fluorescence assay; type: functional; procedure, shortened: as §1
[32] = Drug metabolism in cynomolgus monkey plasma at 30 mg/kg administered via oral gavage assessed as phenylpentamethylene side chain modification after 12 hrs by RP-HPLC analysis; type: ADME, organism-based, Macaca fascicularis; conditions: in vivo; procedure, shortened: as §3
[33] = Plasma concentration in cynomolgus monkey at 30 mg/kg administered as oral gavage measured after 1 hr by RP-HPLC analysis; type: ADME, organism-based, Macaca fascicularis; procedure, shortened: as §2
[34] = Plasma concentration in cynomolgus monkey at 30 mg/kg administered as oral gavage measured after 8 hrs by RP-HPLC analysis; type: ADME, organism-based, Macaca fascicularis; procedure, shortened: as §2

T1 sequence (Q8TDS5 whole entry): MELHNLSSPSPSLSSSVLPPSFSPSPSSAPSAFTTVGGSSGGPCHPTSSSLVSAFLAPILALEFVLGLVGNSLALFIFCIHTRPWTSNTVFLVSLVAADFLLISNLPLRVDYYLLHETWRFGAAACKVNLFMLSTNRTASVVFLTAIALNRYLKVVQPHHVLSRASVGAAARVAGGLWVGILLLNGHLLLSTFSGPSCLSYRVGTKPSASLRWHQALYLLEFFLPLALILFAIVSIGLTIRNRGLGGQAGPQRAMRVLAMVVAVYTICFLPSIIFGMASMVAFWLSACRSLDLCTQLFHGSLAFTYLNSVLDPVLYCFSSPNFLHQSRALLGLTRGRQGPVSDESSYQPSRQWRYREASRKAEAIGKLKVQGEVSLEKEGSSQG

Structure (SMILES): C[C@H](CC(=O)O)CC(=O)c1c([C@H](O)CCCCCc2ccccc2)n(C)c2ccc(Cl)cc12
IC50 (Oxoeicosanoid receptor 1 [1]): 260 nM

Structure (SMILES): C[C@H](CC(=O)O)CC(=O)c1c([C@@H](O)CCCCCc2ccccc2)n(C)c2ccc(Cl)cc12
IC50 (Oxoeicosanoid receptor 1 [1]): 0.38 to 0.69 nM
concentration at 72 h [2]: 1.5 µM
concentration at 168 h [3]: 0.2 µM
Drug uptake [4]: Active

Structure (SMILES): CC(CC(=O)O)CC(=O)c1c(C(O)CCCCCc2ccccc2)n(C)c2ccc(Cl)cc12 (stereo unspecified)
Drug uptake [4]: Active

Structure (SMILES): CC(CC(=O)O)CC(=O)n1c(CCCCCc2ccccc2)cc2ccc(Cl)cc21 (racemic)
IC50 (Oxoeicosanoid receptor 1 [1]): 2.1 nM
Tmax [5]: 2 h
Cmax [11]: 55 µM
half-life [17]: 3 h
AUC(0-t) at 24 h [23]: 294 µM·h
Drug metabolism [32]: Metabolite_Detected

Structure (SMILES): CC(CC(=O)O)CC(=O)n1c(CCCCc2ccccc2)cc2ccc(Cl)cc21 (stereo unspecified)
IC50 (Oxoeicosanoid receptor 1 [1]): 18 nM

Structure (SMILES): CCCCCCc1c(C(=O)C[C@H](C)CC(=O)O)c2cc(Cl)ccc2n1C
concentration at 1 h [33]: 36 µM
concentration at 8 h [34]: 1.6 µM
Tmax [5]: 1 h
Cmax [11]: 36 µM
half-life [17]: 1.6 h
AUC(0-t) at 24 h [23]: 100 µM·h

Further lines, results first:

IC50 (Oxoeicosanoid receptor 1 [1]): 38 nM
Structure (SMILES): CC(CC(=O)O)CC(=O)c1c(CCCCCC(F)(F)F)n(C)c2ccc(Cl)cc12 (stereo unspecified)

IC50 (Oxoeicosanoid receptor 1 [1]): 0.12 nM
Tmax [5]: 1.3 h
Tmax [6]: 0.8 h
Tmax [7]: 0.7 h
Tmax [8]: 0.7 h
Tmax [9]: 1.2 h
Tmax [10]: 1.2 h
Cmax [11]: 106 µM
Cmax [12]: 32 µM
Cmax [13]: 4.5 µM
Cmax [14]: 7.8 µM
Cmax [15]: 18 µM
Cmax [16]: 35 µM
half-life [17]: 3.5 h
half-life [18]: 3.4 h
half-life [19]: 0.9 h
half-life [20]: 1.1 h
half-life [21]: 1.9 h
half-life [22]: 2.8 h
AUC(0-t) at 24 h [23]: 684 µM·h
AUC(0-t) at 24 h [24]: 169 µM·h
AUC(0-t) at 24 h [25]: 13 µM·h
AUC(0-t) at 24 h [26]: 26 µM·h
AUC(0-t) at 24 h [27]: 78 µM·h
AUC(0-t) at 24 h [28]: 171 µM·h
concentration at 24 h [29]: 1 µM
Drug metabolism [30]: Metabolite_Detected
concentration at 72 h [2]: 0.16 µM
concentration at 168 h [3]: 0.04 µM
Drug uptake [4]: Active
Structure (SMILES): C[C@H](CC(=O)O)CC(=O)c1c(CCCCCCc2ccccc2)n(C)c2ccc(Cl)cc12

IC50 (Oxoeicosanoid receptor 1 [31]): 500 nM
Structure (SMILES): CCCCC/C=C\C[C@H](O)/C=C/C=C\C=C\C(=O)CCCC(=O)O
